Tested on: MZ2-MEL.61 cells (D-) expressing HLA-A1
Experiment: Peptide sensitization assay
Assay type: cell-based, human
Details: CTL clone 20/38
Outline: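 Target cells (MZ2-MEL.61, antigen-loss D− variant, HLA-A1+) were 51Cr-labelled for 1 h at 37°C and washed extensively. 1,000 cells/well were preincubated 30 min at 37°C with various concentrations of synthetic test peptide (>90% HPLC purity; stock in 0.02 M PBS). CTL 20/38 were then added in equal volume at E/T 10:1. Chromium release was read after 4 h at 37°C. D+ and D− MZ2-MEL cells without peptide served as reference.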

## EVDPIGHVY [MAGE-6 derived peptide]
  Recognition by the anti-MZ2-D CTL clone: not recognized

From PMC2191409 (The Journal of Experimental Medicine, 1994)
